Data: ChEMBL document CHEMBL1144989, “Synthesis and biological evaluation of resveratrol and analogues as apoptosis-inducing agents” (J Med Chem, 2003)

Experiments:
HL-60 [1] = assay: In vitro concentration required to induce apoptosis in HL60 cells; assay type: functional, cell-based, Homo sapiens
Procedure, shortened: (§1)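 Apoptosis scored morphologically after acridine orange/ethidium bromide labeling. 2 × 10^5 cells were pelleted at 300g, resuspended in dye mix and examined under a fluorescence microscope with a 100× oil objective. Percentages were confirmed by annexin V/PI and by the PI sub-G0-G1 hypodiploid peak after 48 h culture. Compounds were diluted in medium from DMSO or PBS, DMSO ≤0.1%.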

HL-60 [2] = assay: In vitro inhibitory concentration against proliferation of HL60 cells; assay type: functional, cell-based, Homo sapiens
Procedure, shortened: (§2)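 Cells were cultured at 37 °C in 5% CO2. 2 × 10^5 cells in 1 mL complete medium were treated with a range of drug concentrations for 48 h. Viable cells were counted on a hemocytometer after trypan blue staining and expressed as percent of control proliferation. Compounds were diluted in medium from DMSO or PBS stocks, final DMSO ≤0.1%, protected from light.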

HL-60 [3] = assay: (§3) In vitro inhibitory concentration against proliferation of HL60R cells; assay type: functional, cell-based; settings: Homo sapiens
Procedure, shortened: (§4)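 HL60R cells, 2 × 10^5 per well in 1 mL complete medium at 37 °C with 5% CO2, treated with a range of drug concentrations for 48 h. Compounds were dissolved in DMSO or PBS, with final DMSO ≤0.1%. Viable cells were counted by trypan blue exclusion on a hemocytometer and expressed as percent of control proliferation to derive the IC50.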

HL-60 [4] = assay: (§5) In vitro concentration required to induce apoptosis in HL60R cells; assay type: functional, cell-based; settings: Homo sapiens
Procedure, shortened: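 HL60R cells in 5% CO2 at 37 °C, treated with a range of drug concentrations for 48 h. Cells were labelled with acridine orange/ethidium bromide and scored under fluorescence microscopy (100× oil) as live, apoptotic or necrotic. The AC50 is derived from the percentage of apoptotic cells. Annexin V/PI staining and PI sub-G0-G1 flow cytometry served as confirmation. DMSO ≤0.1%.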

HL-60 [5] = assay: (§6) In vitro inhibitory concentration against proliferation of HL60R cells along with 5 (uM) verapamil; assay type: functional, cell-based; settings: Homo sapiens
Procedure, shortened: as §4, with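 “given verapamil together” for “treated”, “h.” for “h. Compounds were dissolved in DMSO or PBS, with final DMSO ≤0.1%.”, “IC50. Final DMSO ≤0.1%.” for “IC50.”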

HL-60 [6] = assay: as §3; assay type: functional, cell-based; settings: Homo sapiens; procedure, shortened: as §2; remark: listed apart in the source
HL-60 [7] = assay: as §6; assay type: functional, cell-based; settings: Homo sapiens; procedure, shortened: as §2; remark: listed apart in the source
HL-60 [8] = assay: as §5; assay type: functional, cell-based; settings: Homo sapiens; procedure, shortened: as §1; remark: listed apart in the source
HL-60 [9] = assay: In vitro concentration required to inhibit cell proliferation in HL60R cells; settings: Homo sapiens

Oc1ccc(/C=C\c2cc(O)cc(O)c2)cc1 [CIS-RESVERATROL]
AC50 (HL-60 [1]; Homo sapiens, HL-60): > 200000 nM
IC50 (HL-60 [2]; Homo sapiens, HL-60): 42000 nM

O=c1[nH]cc(F)c(=O)[nH]1 [FLUOROURACIL]
AC50 (HL-60 [1]; Homo sapiens, HL-60): 6500 nM
IC50 (HL-60 [2]; Homo sapiens, HL-60): 1500 nM

COc1ccc(/C=C\c2cc(O)cc(O)c2)cc1O
AC50 (HL-60 [1]; Homo sapiens, HL-60): 70000 nM
IC50 (HL-60 [2]; Homo sapiens, HL-60): 40000 nM

COc1cc(/C=C\c2ccc(OC)c(O)c2)cc(OC)c1
AC50 (HL-60 [1]; Homo sapiens, HL-60): 40 nM
IC50 (HL-60 [3]): 25 nM
AC50 (HL-60 [4]): 30 nM
IC50 (HL-60 [5]): 20 nM

COc1cc(/C=C\c2ccc(OC)c(N)c2)cc(OC)c1
AC50 (HL-60 [1]; Homo sapiens, HL-60): 40 nM
IC50 (HL-60 [6]): 35 nM
IC50 (HL-60 [7]): 32 nM
AC50 (HL-60 [8]): 50 nM

COc1cc(/C=C\c2ccc(O)c(OC)c2)cc(OC)c1
AC50 (HL-60 [1]; Homo sapiens, HL-60): 38000 nM
IC50 (HL-60 [2]; Homo sapiens, HL-60): 20000 nM

COc1cc(/C=C\c2ccc(O)cc2)cc(OC)c1
AC50 (HL-60 [1]; Homo sapiens, HL-60): 5000 nM
IC50 (HL-60 [2]; Homo sapiens, HL-60): 2000 nM

Nc1ccn([C@@H]2O[C@H](CO)[C@@H](O)[C@@H]2O)c(=O)n1 [CYTARABINE]
AC50 (HL-60 [1]; Homo sapiens, HL-60): 150 nM
IC50 (HL-60 [9]): 350 nM
IC50 (HL-60 [2]; Homo sapiens, HL-60): 80 nM
AC50 (HL-60 [8]): 8000 nM

COc1ccc(/C=C\c2cc(O)cc(O)c2)cc1N
AC50 (HL-60 [1]; Homo sapiens, HL-60): 68000 nM
IC50 (HL-60 [2]; Homo sapiens, HL-60): 40000 nM

Oc1ccc(/C=C/c2cc(O)cc(O)c2)cc1 [RESVERATROL]
AC50 (HL-60 [1]; Homo sapiens, HL-60): 50000 nM
IC50 (HL-60 [2]; Homo sapiens, HL-60): 5000 nM

COc1cc(/C=C/c2ccc(OC)c(N)c2)cc(OC)c1
AC50 (HL-60 [1]; Homo sapiens, HL-60): 8000 nM
IC50 (HL-60 [2]; Homo sapiens, HL-60): 4000 nM

COc1cc([C@@H]2c3cc4c(cc3[C@@H](O[C@@H]3O[C@@H]5CO[C@@H](C)O[C@H]5[C@H](O)[C@H]3O)[C@H]3COC(=O)[C@H]23)OCO4)cc(OC)c1O [ETOPOSIDE]
AC50 (HL-60 [1]; Homo sapiens, HL-60): 450 nM
IC50 (HL-60 [6]): 6500 nM
IC50 (HL-60 [7]): 500 nM
IC50 (HL-60 [2]; Homo sapiens, HL-60): 123 nM
AC50 (HL-60 [8]): 15000 nM

COc1cc(/C=C/c2ccc(O)cc2)cc(OC)c1 [PTEROSTILBENE]
AC50 (HL-60 [1]; Homo sapiens, HL-60): 70000 nM
IC50 (HL-60 [2]; Homo sapiens, HL-60): 35000 nM

COc1cc(/C=C/c2ccc(O[Si](C)(C)C(C)(C)C)cc2)cc(OC)c1
AC50 (HL-60 [1]; Homo sapiens, HL-60): > 200000 nM
IC50 (HL-60 [2]; Homo sapiens, HL-60): 48000 nM

COc1ccc(/C=C/c2cc(O)cc(O)c2)cc1N
AC50 (HL-60 [1]; Homo sapiens, HL-60): > 200000 nM
IC50 (HL-60 [2]; Homo sapiens, HL-60): 80000 nM

COc1cc(/C=C/c2ccc(O)c(OC)c2)cc(OC)c1
AC50 (HL-60 [1]; Homo sapiens, HL-60): 40000 nM
IC50 (HL-60 [2]; Homo sapiens, HL-60): 25000 nM

COc1ccc(/C=C/c2cc(O)cc(O)c2)cc1O
AC50 (HL-60 [1]; Homo sapiens, HL-60): > 200000 nM
IC50 (HL-60 [2]; Homo sapiens, HL-60): 48000 nM

COc1cc(/C=C\c2ccc(O[Si](C)(C)C(C)(C)C)cc2)cc(OC)c1
AC50 (HL-60 [1]; Homo sapiens, HL-60): > 200000 nM
IC50 (HL-60 [2]; Homo sapiens, HL-60): 50000 nM

COc1cc(/C=C/c2ccc(O)c(O)c2)cc(OC)c1
AC50 (HL-60 [1]; Homo sapiens, HL-60): 1000 nM
IC50 (HL-60 [2]; Homo sapiens, HL-60): 800 nM

COc1cc(/C=C\c2ccc(O)c(O)c2)cc(OC)c1
AC50 (HL-60 [1]; Homo sapiens, HL-60): 100 nM
IC50 (HL-60 [2]; Homo sapiens, HL-60): 50 nM

COc1cccc2c1C(=O)c1c(O)c3c(c(O)c1C2=O)C[C@@](O)(C(C)=O)C[C@@H]3O[C@H]1C[C@H](N)[C@H](O)[C@H](C)O1 [DAUNORUBICIN]
AC50 (HL-60 [1]; Homo sapiens, HL-60): 40 nM
IC50 (HL-60 [6]): 1500 nM
IC50 (HL-60 [7]): 40 nM
IC50 (HL-60 [2]; Homo sapiens, HL-60): 5 nM
AC50 (HL-60 [8]): 10000 nM

CISPLATIN
AC50 (HL-60 [1]; hl-60): 1200 nM
IC50 (HL-60 [2]; hl-60): 600 nM

COc1cc(/C=C/c2ccc(OC)c(O)c2)cc(OC)c1
AC50 (HL-60 [1]; Homo sapiens, HL-60): 900 nM
IC50 (HL-60 [2]; Homo sapiens, HL-60): 700 nM
